# Calls of active or inactive are those of the source. The calls are words filed in the database; no cut-off is given here.
# Key:
# MONO-MAC-6 [1] = test: Downregulation of CXCL2 mRNA expression level in human MONO-MAC-6 cells at 5 uM incubated for 30 mins measured after 4 hrs by qRT-PCR method relative to control; format: functional
# MONO-MAC-6 [2] = test: Upregulation of CXCL3 mRNA expression level in human MONO-MAC-6 cells at 5 uM incubated for 30 mins measured after 2 hrs by oligonucleotide array hybridization assay relative to control; format: functional
# MONO-MAC-6 [3] = test: Downregulation of CXCL2 mRNA expression level in human MONO-MAC-6 cells at 5 uM incubated for 30 mins measured after 6 hrs by qRT-PCR method relative to control; format: functional
# MONO-MAC-6 [4] = test: Upregulation of CXCL10 mRNA expression level in human MONO-MAC-6 cells at 5 uM incubated for 30 mins measured after 2 hrs by oligonucleotide array hybridization assay relative to control; format: functional
# MONO-MAC-6 [5] = test: Upregulation of CXCL3 mRNA expression level in LPS-stimulated human MONO-MAC-6 cells at 5 uM preincubated for 30 mins followed by LPS stimulation measured after 2 hrs by oligonucleotide array hybridization assay (reference value: 3.24); format: functional
# MONO-MAC-6 [6] = test: Downregulation of IL-6 mRNA expression level in LPS-stimulated human MONO-MAC-6 cells at 5 uM preincubated for 30 mins followed by LPS stimulation measured after 1 hr by qRT-PCR method (reference value: 1); format: functional
# MONO-MAC-6 [7] = test: Upregulation of IFNA13 mRNA expression level in LPS-stimulated human MONO-MAC-6 cells preincubated for 30 mins followed by LPS stimulation measured after 1 hr by qRT-PCR analysis relative to control; format: functional
# MONO-MAC-6 [8] = test: Downregulation of IL23A mRNA expression level in human MONO-MAC-6 cells at 5 uM incubated for 30 mins measured after 6 hrs by qRT-PCR method relative to control; format: functional
# MONO-MAC-6 [9] = test: Downregulation of CCL20 mRNA expression level in human MONO-MAC-6 cells at 5 uM incubated for 30 mins measured after 1 hr by oligonucleotide array hybridization assay relative to control; format: functional
# Outline: (§1)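 Total RNA was isolated, transcribed and labeled with DY-647 dye, then co-hybridized with DY-548-labeled cDNA from untreated cells on an inflammation oligonucleotide chip (780 gene probes). Differential expression >1.5 was taken as significant.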
# MONO-MAC-6 [10] = test: Upregulation of CXCL3 mRNA expression level in LPS-stimulated human MONO-MAC-6 cells at 5 uM preincubated for 30 mins followed by LPS stimulation measured after 4 hrs by oligonucleotide array hybridization assay (reference value: 13.52); format: functional
# MONO-MAC-6 [11] = test: Upregulation of IL23A mRNA expression level in LPS-stimulated human MONO-MAC-6 cells at 5 uM preincubated for 30 mins followed by LPS stimulation measured after 1 hr by qRT-PCR method (reference value: 1.10); format: functional
# MONO-MAC-6 [12] = test: Downregulation of ICAM1 mRNA expression level in human MONO-MAC-6 cells at 5 uM incubated for 30 mins measured after 4 hrs by oligonucleotide array hybridization assay relative to control; format: functional; outline: as §1
# [13] = target: T1, Sphingomyelin phosphodiesterase (Homo sapiens) (UniProt P17405); test: Inhibition of mmLDL-stimulated acid sphingomyelinase in human PBMC lysates up to 2 uM preincubated for 30 mins followed by mmLDL stimulation measured after 4 hrs by YO-PRO-1/Hoechst 33342 staining based assay
# T1 sequence (whole entry): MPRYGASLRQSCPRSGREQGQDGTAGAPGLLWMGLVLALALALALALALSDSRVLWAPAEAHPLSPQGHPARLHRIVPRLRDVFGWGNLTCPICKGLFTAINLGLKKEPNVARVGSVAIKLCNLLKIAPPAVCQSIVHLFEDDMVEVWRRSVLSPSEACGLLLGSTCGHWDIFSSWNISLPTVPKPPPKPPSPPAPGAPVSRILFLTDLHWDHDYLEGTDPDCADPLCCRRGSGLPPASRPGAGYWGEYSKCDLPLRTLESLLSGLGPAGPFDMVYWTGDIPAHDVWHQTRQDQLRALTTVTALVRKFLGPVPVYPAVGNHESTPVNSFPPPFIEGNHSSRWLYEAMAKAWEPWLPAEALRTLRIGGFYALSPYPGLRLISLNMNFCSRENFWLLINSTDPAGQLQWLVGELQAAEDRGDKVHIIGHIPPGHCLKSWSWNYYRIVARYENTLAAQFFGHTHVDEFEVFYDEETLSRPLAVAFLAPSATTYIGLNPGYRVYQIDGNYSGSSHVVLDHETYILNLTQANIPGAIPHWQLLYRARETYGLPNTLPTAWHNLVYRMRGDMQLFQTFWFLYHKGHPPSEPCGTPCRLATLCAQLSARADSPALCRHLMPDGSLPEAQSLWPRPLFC
# MONO-MAC-6 [14] = test: Upregulation of IL-6 mRNA expression level in LPS-stimulated human MONO-MAC-6 cells at 5 uM preincubated for 30 mins followed by LPS stimulation measured after 4 hrs by qRT-PCR method (reference value: 76.46); format: functional
# MONO-MAC-6 [15] = test: Upregulation of TNFalpha mRNA expression level in LPS-stimulated human MONO-MAC-6 cells at 5 uM preincubated for 30 mins followed by LPS stimulation measured after 1 hr by qRT-PCR method (reference value: 1.08); format: functional
# MONO-MAC-6 [16] = test: Downregulation of PTX3 mRNA expression level in human MONO-MAC-6 cells at 5 uM incubated for 30 mins measured after 6 hrs by oligonucleotide array hybridization assay relative to control; format: functional; outline: as §1
# [17] = target: T1, Sphingomyelin phosphodiesterase (Homo sapiens); test: Inhibition of TNFalpha-stimulated acid sphingomyelinase in human PBMC lysates at 2 to 50 uM preincubated for 30 mins followed by TNFalpha stimulation measured after 4 hrs by YO-PRO-1/Hoechst 33342 staining based assay
# [18] = target: T2, Acid ceramidase (Homo sapiens) (UniProt Q13510); test: Inhibition of mmLDL-stimulated acid ceramidase in human PBMC assessed as ratio of C16-ceramide/lipid phosphate level at 10 uM preincubated for 30 mins followed by mmLDL stimulation measured after 4 hrs by HPLC method (reference value: 0.49); format: cell-based
# T2 sequence (whole entry): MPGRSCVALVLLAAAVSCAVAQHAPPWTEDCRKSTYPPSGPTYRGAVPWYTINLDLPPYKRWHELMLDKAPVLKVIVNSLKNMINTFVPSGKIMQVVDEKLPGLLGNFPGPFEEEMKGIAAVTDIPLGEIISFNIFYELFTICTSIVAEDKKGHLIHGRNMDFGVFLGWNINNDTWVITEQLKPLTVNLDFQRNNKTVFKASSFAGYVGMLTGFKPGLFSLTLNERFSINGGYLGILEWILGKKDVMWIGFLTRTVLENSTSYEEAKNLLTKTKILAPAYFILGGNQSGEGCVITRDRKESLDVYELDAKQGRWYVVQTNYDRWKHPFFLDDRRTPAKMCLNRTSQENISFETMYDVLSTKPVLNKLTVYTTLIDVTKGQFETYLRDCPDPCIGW
# Outline: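 Human macrophages from primary culture were preincubated 30 min with 10 µM compound. They were then stimulated 4 h with mmLDL (54 µg/mL), TNFalpha (3 ng/mL) or exogenous C6-ceramide (10 µM), or left unstimulated. Individual ceramide species (C16 and C24:1) were quantified in the cell lipid extracts.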
smiles,measurement,setting,value
COc1ccc(CCN(C)CCCn2c3ccccc3c3ccccc32)cc1,fold change (FC),MONO-MAC-6 [1],1.845
same,fold change (FC),MONO-MAC-6 [2],1.25
same,fold change (FC),MONO-MAC-6 [3],4.71
same,fold change (FC),MONO-MAC-6 [4],1
same,fold change (FC),MONO-MAC-6 [5],2.34
same,fold change (FC),MONO-MAC-6 [6],1.17
same,fold change (FC),MONO-MAC-6 [7],41.95
same,fold change (FC),MONO-MAC-6 [8],1.72
same,fold change (FC),MONO-MAC-6 [9],1.09
same,fold change (FC),MONO-MAC-6 [10],8.83
same,fold change (FC),MONO-MAC-6 [11],1.03
same,fold change (FC),MONO-MAC-6 [12],1.57
same,inhibition,[13],inactive
same,fold change (FC),MONO-MAC-6 [14],29.11
same,fold change (FC),MONO-MAC-6 [15],1.23
same,fold change (FC),MONO-MAC-6 [16],3.91
same,inhibition,[17],Active
same,Ratio,[18],0.24

# — ChEMBL document CHEMBL4152184, “NB 06: From a simple lysosomotropic aSMase inhibitor to tools for elucidating the role of lysosomes in signaling apoptosis and LPS-induced inflammation” (Eur J Med Chem, 2018)
